NPY Y1 blocker – NPY-Y1 receptor antagonists, primary screen, cell-based. HEK293-CNG Y1 cells, membrane potential fluorescence; NPY at EC95, then isoproterenol. inhibition, % at 3.6 µM. 1% of 200,000 active. AID 1040, 2008;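 active means inhibition above the campaign mean inhibition of all tested compounds plus 3 SD, cut at about 20% in these data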;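 further: 0% = DMSO wells given NPY plus isoproterenol and 100% = isoproterenol alone without NPY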
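Material: HEK293 cells with Y1 receptor plus CNG channel; times: compound incubation 1 h at room temperature, readout 45 min post-stimulation; signal: fluorescence, membrane potential probe; read-out basis: fluorescence ratio normalized to % inhibition between controls; benchmarks: full-block control isoproterenol-only wells, zero-block control NPY plus isoproterenol wells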
NPY-Y2 antag – NPY-Y2 receptor antagonists, primary screen, cell-based. Neuropeptide Y receptor type 2 (Homo sapiens), P49146. NPY-Y2 expressing cells, antagonist mode. inhibition, % at 2.7 µM. 0.99% of 140,000 active; in the data active means inhibition above about 17%;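 further: 0% = vehicle with agonist challenge and 100% = reference antagonist with challenge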
Target sequence (P49146 whole entry, looked up): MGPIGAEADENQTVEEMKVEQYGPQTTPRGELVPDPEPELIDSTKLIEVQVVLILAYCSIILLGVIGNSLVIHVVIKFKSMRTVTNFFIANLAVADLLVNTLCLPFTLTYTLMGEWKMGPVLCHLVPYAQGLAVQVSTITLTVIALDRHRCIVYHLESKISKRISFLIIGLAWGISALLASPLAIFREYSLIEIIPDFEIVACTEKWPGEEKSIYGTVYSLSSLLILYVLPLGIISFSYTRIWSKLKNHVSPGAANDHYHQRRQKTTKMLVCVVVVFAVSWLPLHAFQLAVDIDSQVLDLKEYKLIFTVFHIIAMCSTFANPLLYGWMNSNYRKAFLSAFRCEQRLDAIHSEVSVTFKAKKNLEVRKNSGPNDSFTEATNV
NPY1 pot ag – NPY-Y1 receptor potentiators or agonists, primary screen, cell-based; Neuropeptide Y receptor type 1 (Homo sapiens), P25929; NPY-Y1 expressing cells, potentiator/agonist activation; activation, % at 3.6 µM; 0.37% of 220,000 active; in the data active means activation above about 33%, passing the limit was not always enough;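 further: cells stimulated with NPY at EC10 then isoproterenol at EC100; 0% = low agonist plus stimulus and 100% = saturating agonist plus stimulus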
S1P4 antag – S1P4 receptor antagonists, primary screen, cell-based; S1P4-expressing cells, antagonist mode, reporter read-out; inhibition, % at 4.98 µM; 0.26% of 220,000 active; in the data active means inhibition above about 29%;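 further: 0% = wells stimulated with agonist and 100% = vehicle wells without agonist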
NPY-Y2 PAM-ag – NPY-Y2 potentiators or agonists, primary screen, cell-based | cells expressing NPY-Y2, potentiator/agonist read-out | activation, % at 3.6 µM | 0.45% of 220,000 active | AID 1359, 2008; in the data active means activation above about 27%;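 further: cells stimulated with NPY near EC25 plus isoproterenol at EC100; 0% = vehicle plus submaximal agonist and 100% = vehicle plus saturating agonist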
S1P4 ag – S1P4 receptor agonists, primary screen, cell-based. S1P4-expressing cell line, agonist reporter assay. AID 1509, 2009. 0.35% of 220,000 active. activation, % at 4.98 µM; in the data active means activation above about 11%;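 further: 0% = DMSO vehicle and 100% = reference agonist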
NPY-Y1 confirm – NPY-Y1 potentiators or agonists, confirmation, cell-based; shares compounds with NPY1 pot ag; cell-based NPY-Y1 potentiator/agonist assay; activation, % at 3.6 µM; 20% of 280 active; AID 1546, 2009; in the data active means activation above about 45%;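 further: cells challenged with NPY at its EC10 plus isoproterenol stimulus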
NPY-Y2 counter – NPY-Y2 potentiators or agonists, counter-screen for NPY-Y1 potentiator project, cell-based, fluorescence | HEK293-CNG cells, membrane-potential fluorescence (FLIPR), 1536-well | activation, % at 3.6 µM | 20% of 280 active | shares compounds with NPY1 pot ag; in the data active means activation above about 33%
NPY-Y1 ag – NPY-Y1 direct agonists without NPY, confirmation, counter-screen for NPY-Y1 potentiator project, cell-based, fluorescence; 50% of 280 active; HEK293 Y1-CNGC, membrane potential fluorescence, agonist mode; shares compounds with NPY1 pot ag; AID 1697, 2009; activation, % at 3.6 µM;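 active means percent activation above the mean of DMSO-only control wells plus 3 SD of those wells, cut at about 18% in these data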;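 further: cells challenged with isoproterenol plus Ro 20-1724 with no NPY in test wells; Y1 agonism lowers isoproterenol-driven cAMP and reduces probe fluorescence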
NPY-Y2 agonist – NPY-Y2 direct agonists without NPY, counter-screen for NPY-Y1 potentiator project, cell-based, fluorescence; activation, % at 3.6 µM; AID 1698, 2009; 67% of 280 active; HEK293 Y2-CNGC, membrane potential fluorescence, agonist mode; shares compounds with NPY1 pot ag;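 active means activation above the solvent-only control wells' mean plus 3 SD, cut at about 11% in these data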;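 further: 0% = DMSO with isoproterenol and 100% = 40 nM NPY maximal response; agonism lowers cAMP so well fluorescence drops in active wells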
CNGC counter – CNGC cAMP sensor activity inhibitors, counter-screen for NPY-Y1 potentiator/agonist project, cell-based, HEK293-CNG parental, membrane potential fluorescence, Y1 set; isoproterenol cAMP; 42% of 280 active; shares compounds with NPY1 pot ag; AID 1704, 2009; inhibition, % at 3.6 µM;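 active means inhibition above the mean of stimulated solvent-only control wells plus 3 SD, cut at about 22% in these data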;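 further: 0% = isoproterenol-stimulated DMSO wells and 100% = unstimulated DMSO wells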
* = called active by the depositor. Only some compounds are listed: those with a hit (about 2.4% of all), similar ones and a draw of the others.

For COc1cc(=O)n(C)c2ccccc12 the results were NPY Y1 blocker 2.5, NPY-Y2 antag 1.8, NPY1 pot ag 49.9*, S1P4 antag -7.8, NPY-Y2 PAM-ag -0.5, S1P4 ag -1.5, NPY-Y1 confirm -6.8, NPY-Y2 counter -3.7, NPY-Y1 ag -6.5, NPY-Y2 agonist 8.6 and CNGC counter 9.4.
For FC(F)(F)c1cccc(NC(=S)Nc2ccc(Cl)c(Cl)c2)c1 the results were NPY1 pot ag 45.2*, S1P4 antag -0.2, NPY-Y2 PAM-ag 33.4, S1P4 ag 0.9, NPY-Y1 confirm 25.5, NPY-Y2 counter 29.1, NPY-Y1 ag 6.8, NPY-Y2 agonist 25.3* and CNGC counter 18.8.
Screening COc1ccc(CCNC(=O)C(C(=O)c2ccc(F)cc2)n2ccccc2=O)cc1OC (configuration not stated) returned NPY Y1 blocker 2.9, NPY-Y2 antag 1.6, NPY1 pot ag -8.9, S1P4 antag -11.1, NPY-Y2 PAM-ag 2.0 and S1P4 ag -4.1.
For Cc1ccc(O)c(C(=O)c2cnc3c(c2)c(-c2ccc(F)cc2)c(C#N)c(=O)n3C)c1 the results were NPY Y1 blocker -4.4, NPY1 pot ag 42.2*, S1P4 antag -19.0, NPY-Y2 PAM-ag 8.8, S1P4 ag 0.0, NPY-Y1 confirm 61.3*, NPY-Y2 counter 54.6*, NPY-Y1 ag 49.3*, NPY-Y2 agonist 53.6* and CNGC counter 34.1*.
COC(=O)c1ccc(/C=N/Nc2nc(N3CCCCC3)nc(N3CCCCC3)n2)cc1 was read as NPY Y1 blocker 4.0, NPY1 pot ag 71.9*, S1P4 antag -7.5, NPY-Y2 PAM-ag -12.7, S1P4 ag 2.2, NPY-Y1 confirm -20.8, NPY-Y2 counter -14.6, NPY-Y1 ag -26.6, NPY-Y2 agonist -15.9 and CNGC counter -12.6.
COc1cccc(OC2OC3COC(C)(C)OC3C(O)C2NC(C)=O)c1 (configuration not stated) was read as NPY Y1 blocker 2.5, NPY1 pot ag 5.5, S1P4 antag 7.3, NPY-Y2 PAM-ag -9.6 and S1P4 ag -1.0.
`COC(=O)c1cccnc1-n1c(=O)c2cccnc2n(Cc2cccc(C(F)(F)F)c2)c1=O` gave NPY Y1 blocker 1.9, NPY1 pot ag 3.8, S1P4 antag 6.5, NPY-Y2 PAM-ag 0.6 and S1P4 ag 0.5.
Screening COC(=O)c1ccc(NC(=O)CN(c2ccc(OC)cc2)S(C)(=O)=O)cc1 returned NPY Y1 blocker -7.4, NPY-Y2 antag -5.4, NPY1 pot ag 42.9*, S1P4 antag 22.2, NPY-Y2 PAM-ag 8.8, S1P4 ag -1.7, NPY-Y1 confirm 30.4, NPY-Y2 counter 16.4, NPY-Y1 ag 40.8*, NPY-Y2 agonist 32.8* and CNGC counter 31.6*.
`COc1ccc(CC(=O)Nc2ccc(C(C)=O)cc2)cc1` gave NPY Y1 blocker -9.2, NPY1 pot ag 37.2*, S1P4 antag -31.7, NPY-Y2 PAM-ag 13.6, S1P4 ag -0.9, NPY-Y1 confirm 23.4, NPY-Y2 counter 14.7, NPY-Y1 ag 32.6*, NPY-Y2 agonist 34.9* and CNGC counter 31.3*.
`c1ccc(CN(Cc2ccccc2)c2nn[nH]n2)cc1` gave NPY Y1 blocker 3.7, NPY1 pot ag -16.0, S1P4 antag -19.3, NPY-Y2 PAM-ag -5.5 and S1P4 ag -0.6.
`[O-]/C(=C(\C(=S)Nc1ccc(SC(F)F)cc1)[n+]1ccccc1)c1ccc(Cl)cc1Cl` gave NPY Y1 blocker -7.0, NPY1 pot ag 36.7*, S1P4 antag -14.4, NPY-Y2 PAM-ag 20.7, S1P4 ag 1.8, NPY-Y1 confirm 48.1*, NPY-Y2 counter 26.0, NPY-Y1 ag 35.8*, NPY-Y2 agonist 31.1* and CNGC counter 46.7*.
Cc1ccc(Cl)cc1N1CCN(CC(O)COC(C)C)CC1 (configuration not stated) was read as NPY1 pot ag 2.2, S1P4 antag -5.1, NPY-Y2 PAM-ag -12.9 and S1P4 ag -0.4.
For CCN(CC)C(=O)N1CCc2ccccc21 the results were NPY Y1 blocker 3.2, NPY1 pot ag 2.5, S1P4 antag 0.4, NPY-Y2 PAM-ag 12.2 and S1P4 ag -1.6.
`CCOc1ccc(NC(=S)NNC(=S)Nc2cccc(C(F)(F)F)c2)cc1` gave NPY1 pot ag 53.6*, S1P4 antag -67.0, NPY-Y2 PAM-ag 30.5, S1P4 ag 0.6, NPY-Y1 confirm 29.2, NPY-Y2 counter 21.0, NPY-Y1 ag 23.7*, NPY-Y2 agonist 31.7* and CNGC counter 5.0.
Cc1noc2ncnc(Sc3ccc(Cl)cc3)c12 was read as NPY Y1 blocker -2.1, NPY-Y2 antag 11.1, NPY1 pot ag 65.7*, S1P4 antag 24.3, NPY-Y2 PAM-ag 3.9, S1P4 ag -1.6, NPY-Y1 confirm -4.0, NPY-Y2 counter -6.3, NPY-Y1 ag -11.0, NPY-Y2 agonist 5.6 and CNGC counter -6.7.
Screening CC(C)N=c1scc(-c2cccs2)n1/N=C/c1ccc(O)c(O)c1O returned NPY Y1 blocker -4.2, NPY-Y2 antag -1.2, NPY1 pot ag 52.2*, S1P4 antag -13.9, NPY-Y2 PAM-ag 20.6, S1P4 ag 17.5*, NPY-Y1 confirm 50.8*, NPY-Y2 counter 39.2*, NPY-Y1 ag 52.9*, NPY-Y2 agonist 25.9* and CNGC counter 21.0.
COc1ccc(CCNC(=O)c2nnn(CC(=O)Nc3cccc(F)c3)c2N)cc1OC was read as NPY Y1 blocker 3.0, NPY1 pot ag -3.0, S1P4 antag 15.9, NPY-Y2 PAM-ag 4.9 and S1P4 ag 0.5.

Screens as filed in PubChem.
